How the values were obtained:
Type in all cases: functional
[1] = tested on: HL-60(TB); experiment: Growth inhibition of human HL-60(TB) cells after 48 hrs by sulforhodamine B assay; conditions: HL-60, 48 h
In short: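 NCI 60-cell panel. Cells were preincubated 24 h at 37 °C in 5% CO2, then time-zero plates were TCA-fixed. Drugs were dissolved in DMSO and given at five concentrations (10-fold or half-log dilutions) for 48 h. Suspension cells were fixed with TCA (16% final), stained with 0.4% SRB and read at 515 nm. GI50 is the concentration giving 50% decrease in net growth, taken from log concentration–growth curves.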

[2] = tested on: A549; experiment: Growth inhibition of human A549 cells after 48 hrs by sulforhodamine B assay; conditions: A549, 48 h
In short: (§1)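 NCI 60-line panel, five concentrations (0.01–100 µM) from DMSO stock diluted in medium with gentamicin. Cells were plated 24 h before dosing, with time-zero plates fixed at drug addition, then exposed 48 h at 37 °C, 5% CO₂. Adherent cells were fixed with cold TCA (10% final) and suspension cells with 16% TCA. Staining used 0.4% SRB, solubilised in 10 mM Tris and read at 515 nm. GI₅₀ was taken from log concentration–% growth curves.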

[3] = tested on: COLO 205; experiment: Growth inhibition of human COLO205 cells after 48 hrs by sulforhodamine B assay; conditions: COLO 205, 48 h; in short: as §1
[4] = tested on: HCC 2998; experiment: Growth inhibition of human HCC2998 cells after 48 hrs by sulforhodamine B assay; conditions: HCC 2998, 48 h; in short: as §1
[5] = tested on: HCT-15; experiment: Growth inhibition of human HCT15 cells after 48 hrs by sulforhodamine B assay; conditions: HCT-15, 48 h; in short: as §1
[6] = tested on: SW-620; experiment: Growth inhibition of human SW620 cells after 48 hrs by sulforhodamine B assay; conditions: SW-620, 48 h
In short: (§2)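 Adherent lines plated and held 24 h at 37 °C, 5% CO2, 100% humidity; time-zero plates TCA-fixed at drug addition. Drugs from DMSO stocks were made into five concentrations by 10-fold or half-log serial dilution and applied for 48 h continuous exposure. Cells were fixed with cold TCA (10% final) for 60 min at 4 °C, then stained with 0.4% SRB in 1% acetic acid for 10 min. Dye was solubilized in 10 mM Tris base and read at 515 nm. GI50 was taken from log concentration–growth curves.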

[7] = tested on: SF-268; experiment: Growth inhibition of human SF268 cells after 48 hrs by sulforhodamine B assay; conditions: SF-268, 48 h; in short: as §1
[8] = tested on: SF-295; experiment: Growth inhibition of human SF295 cells after 48 hrs by sulforhodamine B assay; conditions: SF-295, 48 h; in short: as §1
[9] = tested on: SNB-19; experiment: Growth inhibition of human SNB19 cells after 48 hrs by sulforhodamine B assay; conditions: SNB-19, 48 h; in short: as §2
[10] = tested on: SNB-75; experiment: Growth inhibition of human SNB75 cells after 48 hrs by sulforhodamine B assay; conditions: SNB-75, 48 h; in short: as §2
[11] = tested on: U-251; experiment: Growth inhibition of human U251 cells after 48 hrs by sulforhodamine B assay; conditions: U-251, 48 h; in short: as §2
[12] = tested on: SK-MEL-5; experiment: Growth inhibition of human SK-MEL-5 cells after 48 hrs by sulforhodamine B assay; conditions: SK-MEL-5, 48 h; in short: as §2
[13] = tested on: UACC-257; experiment: Growth inhibition of human UACC257 cells after 48 hrs by sulforhodamine B assay; conditions: UACC-257, 48 h; in short: as §2
[14] = tested on: UACC-62; experiment: Growth inhibition of human UACC62 cells after 48 hrs by sulforhodamine B assay; conditions: UACC-62, 48 h; in short: as §2
[15] = tested on: OVCAR-4; experiment: Growth inhibition of human OVCAR4 cells after 48 hrs by sulforhodamine B assay; conditions: OVCAR-4, 48 h; in short: as §1
[16] = tested on: OVCAR-5; experiment: Growth inhibition of human OVCAR5 cells after 48 hrs by sulforhodamine B assay; conditions: OVCAR-5, 48 h; in short: as §1
[17] = tested on: OVCAR-8; experiment: Growth inhibition of human OVCAR8 cells after 48 hrs by sulforhodamine B assay; conditions: OVCAR-8, 48 h; in short: as §1
[18] = tested on: 786-0; experiment: Growth inhibition of human 786-0 cells after 48 hrs by sulforhodamine B assay; conditions: 786-0, 48 h; in short: as §1
[19] = tested on: A498; experiment: Growth inhibition of human A498 cells after 48 hrs by sulforhodamine B assay; conditions: A498, 48 h; in short: as §1
[20] = tested on: ACHN; experiment: Growth inhibition of human ACHN cells after 48 hrs by sulforhodamine B assay; in short: as §1
[21] = tested on: CAKI-1; experiment: Growth inhibition of human Caki1 cells after 48 hrs by sulforhodamine B assay; conditions: CAKI-1, 48 h; in short: as §1
[22] = tested on: RXF 393; experiment: Growth inhibition of human […] cells after 48 hrs by sulforhodamine B assay; conditions: RXF 393, 48 h; in short: as §1
[23] = tested on: SN12C; experiment: Growth inhibition of human SN12C cells after 48 hrs by sulforhodamine B assay; in short: as §2
[24] = tested on: TK-10; experiment: Growth inhibition of human TK10 cells after 48 hrs by sulforhodamine B assay; conditions: TK-10, 48 h; in short: as §2
[25] = tested on: UO-31; experiment: Growth inhibition of human UO31 cells after 48 hrs by sulforhodamine B assay; conditions: UO-31, 48 h; in short: as §2
[26] = tested on: MCF7; experiment: Growth inhibition of human MCF7 cells after 48 hrs by sulforhodamine B assay; conditions: MCF7, 48 h; in short: as §1
[27] = tested on: NCI/ADR-RES; experiment: Growth inhibition of human NCI/ADR-RES cells after 48 hrs by sulforhodamine B assay; in short: as §1
[28] = Growth inhibition of human Hs 578T cells after 48 hrs by sulforhodamine B assay; in short: as §1
[29] = tested on: MDA-MB-435; experiment: Growth inhibition of human MDA-MB-435 cells after 48 hrs by sulforhodamine B assay; conditions: MDA-MB-435, 48 h; in short: as §1
[30] = tested on: MDA-MB-468; experiment: Growth inhibition of human MDA-MB-468 cells after 48 hrs by sulforhodamine B assay; conditions: MDA-MB-468, 48 h; in short: as §1
[31] = Cytotoxicity against human leukemia cells after 48 hrs by sulforhodamine B assay; conditions: Leukemia cell
In short: (§3)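 NCI five-dose screen: about 60 human tumour lines grouped into nine subpanels were plated and incubated 24 h before dosing. Compounds went in as DMSO stock and were diluted in medium to five final concentrations (0.01–100 µM). Exposure was 48 h continuous at 37 °C, 5% CO₂, followed by TCA fixation and SRB staining read at 515 nm. Per-line GI₅₀, TGI and LC₅₀ came from log concentration–% growth curves, averaged per subpanel as MG-MID.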

[32] = Cytotoxicity against human lung cancer cells after 48 hrs by sulforhodamine B assay; conditions: Cancer cell lines; in short: as §3
[33] = Cytotoxicity against human colon cancer cells after 48 hrs by sulforhodamine B assay; conditions: Cancer cell lines; in short: as §3
[34] = Cytotoxicity against human CNS cancer cells after 48 hrs by sulforhodamine B assay; conditions: Cancer cell lines; in short: as §3
[35] = Cytotoxicity against human melanoma cells after 48 hrs by sulforhodamine B assay; conditions: Melanoma cell; for CC50: read-out: LC50 (the source's name); in short: as §3
[36] = Cytotoxicity against human ovarian cancer cells after 48 hrs by sulforhodamine B assay; conditions: Cancer cell lines; in short: as §3
[37] = Cytotoxicity against human prostate cancer cells after 48 hrs by sulforhodamine B assay; conditions: Cancer cell lines; in short: as §3
[38] = Cytotoxicity against human breast cancer cells after 48 hrs by sulforhodamine B assay; conditions: Cancer cell lines; in short: as §3

SMILES: N#Cc1cnn(C(=O)c2nn(-c3ccc(Cl)cc3)cc2O)c1N
- GI50 [1]: 330 nM
- GI50 [2]: 200 nM
- GI50 [3]: 910 nM
- GI50 [4]: 650 nM
- GI50 [5]: 340 nM
- GI50 [6]: 520 nM
- GI50 [7]: 460 nM
- GI50 [8]: 160 nM
- GI50 [9]: 450 nM
- GI50 [10]: 250 nM
- GI50 [11]: 290 nM
- GI50 [12]: 480 nM
- GI50 [13]: 560 nM
- GI50 [14]: 300 nM
- GI50 [15]: 460 nM
- GI50 [16]: 640 nM
- GI50 [17]: 480 nM
- GI50 [18]: 660 nM
- GI50 [19]: 170 nM
- GI50 [20]: 320 nM
- GI50 [21]: 280 nM
- GI50 [22]: 510 nM
- GI50 [23]: 350 nM
- GI50 [24]: 280 nM
- GI50 [25]: 300 nM
- GI50 [26]: 360 nM
- GI50 [27]: 370 nM
- GI50 [28]: 190 nM
- GI50 [29]: 290 nM
- GI50 [30]: 950 nM
- GI50 [31]: 270 nM
- LC50 (concentration killing 50% of cells) [31]: 44300 nM
- TGI [31]: 3230 nM
- GI50 [32]: 320 nM
- LC50 (concentration causing 50% net cell kill) [32]: 69400 nM
- TGI [32]: 10800 nM
- GI50 [33]: 610 nM
- TGI [33]: 12600 nM
- CC50 ([33]; read-out: LC50 (the source's name)): 64300 nM
- GI50 [34]: 320 nM
- LC50 [34]: 74700 nM
- TGI [34]: 23100 nM
- GI50 [35]: 460 nM
- TGI [35]: 11900 nM
- CC50 [35]: 65000 nM
- GI50 [36]: 500 nM
- LC50 (50% lethal concentration) [36]: 88500 nM
- TGI [36]: 19600 nM
- GI50 [37]: 450 nM
- TGI [37]: 13400 nM
- GI50 [38]: 430 nM
- LC50 [38]: 64300 nM
- TGI [38]: 14400 nM

SMILES: O=C(c1nn(-c2ccc(Cl)cc2)cc1O)n1nc(-c2ccco2)cc1C(F)(F)F
- GI50 [1]: 2420 nM
- GI50 [2]: 7230 nM
- GI50 [3]: 2970 nM
- GI50 [4]: 10500 nM
- GI50 [5]: 1440 nM
- GI50 [6]: 4750 nM
- GI50 [7]: 3630 nM
- GI50 [8]: 480 nM
- GI50 [9]: 4370 nM
- GI50 [10]: 820 nM
- GI50 [11]: 5860 nM
- GI50 [12]: 2490 nM
- GI50 [13]: 2670 nM
- GI50 [14]: 2160 nM
- GI50 [15]: 2430 nM
- GI50 [16]: 2600 nM
- GI50 [17]: 1880 nM
- GI50 [18]: 6600 nM
- GI50 [19]: 8710 nM
- GI50 [20]: 2530 nM
- GI50 [21]: 2430 nM
- GI50 [22]: 30 nM
- GI50 [23]: 5180 nM
- GI50 [24]: 1450 nM
- GI50 [25]: 3840 nM
- GI50 [26]: 3510 nM
- GI50 [27]: 1600 nM
- GI50 [28]: 640 nM
- GI50 [29]: 1970 nM
- GI50 [30]: 4660 nM
- GI50 [31]: 1760 nM
- TGI [31]: 80700 nM
- GI50 [32]: 3190 nM
- TGI [32]: 78900 nM
- GI50 [33]: 4590 nM
- TGI [33]: 88500 nM
- GI50 [34]: 2990 nM
- TGI [34]: 90500 nM
- GI50 [35]: 4140 nM
- TGI [35]: 63700 nM
- CC50 [35]: 89400 nM
- GI50 [36]: 2180 nM
- TGI [36]: 94500 nM
- GI50 [37]: 18400 nM
- GI50 [38]: 3070 nM
- TGI [38]: 77000 nM
